Experiments:
Plasmodium falciparum [1] = assay: Inhibition of Plasmodium falciparum protein farnesyltransferase at 5 nM by scintillation proximity assay
Plasmodium falciparum [2] = assay: Antimalarial activity against Plasmodium falciparum K1; assay type: functional; conditions: Plasmodium falciparum, K1; read-out: ED50 (the source's name)
In short: (§1)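 Asynchronous culture in type A+ erythrocytes at 0.5% parasitemia and 0.5% hematocrit, grown in RPMI-1640 with 20% heat-inactivated human A+ plasma. Compound was serially diluted from a top final 5 µM, with DMSO vehicle as 100% growth. Plates ran 48 h at 37 °C under 5% CO2/5% O2/90% N2, then [3H]-hypoxanthine (0.3 µCi) for 24 h. Filter-harvested counts were corrected for the uninfected-RBC background. ED50 by linear regression; duplicates averaged.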

Plasmodium falciparum [3] = assay: Antimalarial activity against Plasmodium falciparum 3D7; assay type: functional; conditions: Plasmodium falciparum, 3D7; read-out: ED50 (the source's name); in short: as §1
Plasmodium falciparum [4] = assay: Inhibition of Plasmodium falciparum protein farnesyltransferase at 50 nM by scintillation proximity assay
Plasmodium falciparum [5] = assay: Inhibition of Plasmodium falciparum protein farnesyltransferase at 0.5 nM by scintillation proximity assay

| Structure (SMILES) | inhibition (Plasmodium falciparum [1]) [%] | EC50 (Plasmodium falciparum [2]) [nM] | EC50 (Plasmodium falciparum [3]) [nM] | inhibition (Plasmodium falciparum [4]) [%] | inhibition (Plasmodium falciparum [5]) [%] |
| --- | --- | --- | --- | --- | --- |
| Cn1cncc1CN1CC(N(Cc2ccccc2F)S(=O)(=O)c2cccc3nsnc23)Cc2cc(C#N)ccc21 (stereo not given) | 28 | 1000 | 700 | 74 | 4 |
| Cn1cnc(S(=O)(=O)N(CCN)C2Cc3cc(C#N)ccc3N(Cc3cncn3C)C2)c1 (stereo not given) | 15 | > 5000 | > 5000 | 72 | 0 |
| Cn1cnc(S(=O)(=O)N(CCc2c[nH]c3ccccc23)C2Cc3cc(C#N)ccc3N(Cc3cncn3C)C2)c1 (stereo not given) | 91 | 130 | 130 | 97 | 55 |
| COC(=O)N1CCC(CN(C2Cc3cc(C#N)ccc3N(S(=O)(=O)c3cncn3C)C2)S(=O)(=O)c2ccccn2)CC1 (stereo not given) | 0 | 3200 | > 5000 | 0 | 0 |
| COC(=O)NCCN(C1Cc2cc(C#N)ccc2N(Cc2cncn2C)C1)S(=O)(=O)c1ccccn1 (stereo not given) | 47 | 400 | 510 | 90 | 14 |
| Cn1cncc1CN1CC(N(CCCCCC(N)=O)S(=O)(=O)c2ccccn2)Cc2cc(C#N)ccc21 (stereo not given) | 32 | 250 | 300 | 81 | 4 |
| Cn1cncc1CN1CC(N(Cc2ccc(F)cc2)S(=O)(=O)c2ccccn2)Cc2cc(C#N)ccc21 (stereo not given) | 50 | 2500 | 430 | 91 | 11 |
| CCCS(=O)(=O)N(CC1CCN(C(=O)OC)CC1)C1Cc2cc(C#N)ccc2N(Cc2cncn2C)C1 (stereo not given) | 22 | 1800 | 1100 | 55 | 1 |
| COC(=O)N1CCC(CN(C2Cc3cc(C#N)ccc3N(Cc3cncn3C)C2)S(=O)(=O)c2ncn(C)c2C)CC1 (stereo not given) | 97 | < 20 | 35 | 100 | 49 |
| Cn1cnc(CN2CC(N(CC(=O)NC(C)(C)C)S(C)(=O)=O)Cc3cc(-c4ccccc4)ccc32)c1 (stereo not given) | 0 | > 5000 | > 5000 | 2 | 0 |
| Cn1cncc1CN1CC(N(Cc2ccccc2F)C(=O)C2CC2)Cc2cc(C#N)ccc21 (stereo not given) | 0 | 2000 | 950 | 33 | 0 |
| Cn1cnc(S(=O)(=O)N(CCc2cccs2)C2Cc3cc(C#N)ccc3N(Cc3cncn3C)C2)c1 (stereo not given) | 86 | 8.5 | 21 | 100 | 26 |
| Cn1cnc(CN2CC(N(CC(=O)NC(C)(C)C)S(=O)(=O)c3cccs3)Cc3cc(-c4ccccc4)ccc32)c1 (stereo not given) | 1 | > 5000 | 3500 | 10 | 4 |
| Cc1nc(C)c(S(=O)(=O)N(CC(=O)NC(C)(C)C)C2Cc3cc(C#N)ccc3N(Cc3cncn3C)C2)s1 (stereo not given) | 3 | > 5000 | > 5000 | 0 | 2 |
| Cn1cncc1CN1CC(N(CC2CCN(S(=O)(=O)c3ccccc3)CC2)S(=O)(=O)c2ccccn2)Cc2cc(C#N)ccc21 (stereo not given) | 7 | 280 | 275 | 96 | 67 |
| CCN(CC)C(=O)c1ccc2c(c1)CC(N(CC(=O)NC(C)(C)C)S(=O)(=O)c1cn(C)cn1)CN2Cc1cncn1C (stereo not given) | 23 | 2600 | 2800 | 73 | 0 |
| COC(=O)N1CCC(CN(C2Cc3cc(C#N)ccc3N(Cc3cncn3C)C2)S(=O)(=O)c2cn(C)cn2)CC1 (stereo not given) | 95 | 4.5 | 9 | 97 | 54 |
| CN(CCCN(C1Cc2cc(C#N)ccc2N(Cc2cncn2C)C1)S(=O)(=O)c1ccccn1)C(=O)OC(C)(C)C (stereo not given) | 80 | 170 | 130 | 86 | 35 |
| Cn1cnc(S(=O)(=O)N(Cc2ccc(S(C)(=O)=O)cc2)C2Cc3cc(C#N)ccc3N(Cc3cncn3C)C2)c1 (stereo not given) | 99 | 10 | 6 | 100 | 82 |
| C=C(Br)CN(C1Cc2cc(-c3ccccc3)ccc2N(Cc2cncn2C)C1)S(=O)(=O)c1cn(C)cn1 (stereo not given) | 89 | 360 | 380 | 97 | 21 |
| CC(C)S(=O)(=O)N1CCC(CN(C2Cc3cc(C#N)ccc3N(Cc3cncn3C)C2)S(=O)(=O)c2ccccn2)CC1 (stereo not given) | 17 | 55 | 75 | 96 | 89 |
| COC(=O)N1CCC(CN(C2Cc3cc(C#N)ccc3N(Cc3cncn3C)C2)S(C)(=O)=O)CC1 (stereo not given) | 5 | > 5000 | 2700 | 66 | 0 |

Continued by falling EC50 (Plasmodium falciparum [2]), values first:

| inhibition (Plasmodium falciparum [1]) [%] | EC50 (Plasmodium falciparum [2]) [nM] | EC50 (Plasmodium falciparum [3]) [nM] | inhibition (Plasmodium falciparum [4]) [%] | inhibition (Plasmodium falciparum [5]) [%] | Structure (SMILES) |
| --- | --- | --- | --- | --- | --- |
| 46 | 3500 | 4600 | 88 | 0 | Cn1cnc(CN2CC(N(Cc3ccc(C(F)(F)F)o3)S(=O)(=O)c3cn(C)cn3)Cc3cc(-c4ccccc4)ccc32)c1 (stereo not given) |
| 52 | 2600 | 1250 | 92 | 6 | CCN(CCCCN(C1Cc2cc(C#N)ccc2N(Cc2cncn2C)C1)S(=O)(=O)c1ccccn1)C(=O)OC(C)(C)C (stereo not given) |
| 19 | 2400 | 1600 | 58 | 0 | COC(=O)N1CCC(CN(C2Cc3cc(C#N)ccc3N(Cc3cncn3C)C2)S(=O)(=O)N(C)C)CC1 (stereo not given) |
| 81 | 800 | 1000 | 97 | 24 | Cn1cncc1CN1CC(N(Cc2cccc(C(=O)O)n2)S(=O)(=O)c2ccccn2)Cc2cc(C#N)ccc21 (stereo not given) |
| 1 | 730 | 650 | 43 | 0 | CC(=O)N(Cc1ccccc1F)C1Cc2cc(C#N)ccc2N(Cc2cncn2C)C1 (stereo not given) |
| 91 | 600 | 210 | 99 | 37 | Cn1cnc(S(=O)(=O)N(Cc2ccc3cccnc3c2)C2Cc3cc(C#N)ccc3N(Cc3cncn3C)C2)c1 (stereo not given) |
| 78 | 270 | 320 | 98 | 27 | CN(CCCCN(C1Cc2cc(C#N)ccc2N(Cc2cncn2C)C1)S(=O)(=O)c1ccccn1)C(=O)OC(C)(C)C (stereo not given) |
| 94 | 230 | 60 | 99 | 18 | Cn1cnc(S(=O)(=O)N(Cc2cccc3nsnc23)C2Cc3cc(C#N)ccc3N(Cc3cncn3C)C2)c1 (stereo not given) |
| 47 | 75 | 65 | 91 | 91 | Cn1cncc1CN1CC(N(CC2CCN(C(=O)OCC(F)(F)F)CC2)S(=O)(=O)c2ccccn2)Cc2cc(C#N)ccc21 (stereo not given) |
| 80 | 70 | 55 | 97 | 24 | COC(=O)N1CCC(CN(C2Cc3cc(C#N)ccc3N(Cc3cncn3C)C2)S(=O)(=O)c2ccccc2Cl)CC1 (stereo not given) |

Reference: ChEMBL document CHEMBL1148785, “Second generation tetrahydroquinoline-based protein farnesyltransferase inhibitors as antimalarials” (J Med Chem, 2007)
